# GASC1 inh: inhibitors of GASC-1 (KDM4C) histone demethylase, primary screen, biochemical, single concentration HTS. Lysine-specific demethylase 4C (Homo sapiens), Q9H3R0. GST-KDM4C 2-372, H3K9me3 peptide, LANCE TR-FRET. inhibition, % at 12.5 µM. hit rate 0.15% among 96,000. AID 720574, 2013;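 active = mean replicate inhibition above about 25%, with at least 55% of replicates also reaching it, limit read from the data, passing the limit was not always enough; inconclusive = only one of those two conditions met; inactive = neither condition met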
# Target sequence (Q9H3R0 2-372 limits assumed): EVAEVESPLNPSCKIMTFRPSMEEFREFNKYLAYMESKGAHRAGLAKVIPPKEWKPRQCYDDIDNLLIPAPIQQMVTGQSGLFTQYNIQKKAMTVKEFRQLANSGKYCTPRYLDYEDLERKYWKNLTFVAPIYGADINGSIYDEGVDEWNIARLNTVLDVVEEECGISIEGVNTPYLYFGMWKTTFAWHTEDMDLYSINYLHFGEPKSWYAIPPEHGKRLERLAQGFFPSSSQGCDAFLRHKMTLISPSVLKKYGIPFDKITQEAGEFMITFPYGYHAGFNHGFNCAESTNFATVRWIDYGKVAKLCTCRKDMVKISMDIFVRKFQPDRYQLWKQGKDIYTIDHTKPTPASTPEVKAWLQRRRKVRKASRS
#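 material = GST-tagged GASC-1 (JMJD2C) catalytic fragment, aa 2-372 | amount = enzyme final amount 10 nM | medium = HEPES buffer, pH 7.5, plus ascorbate | also added = H3K9me3 peptide substrate, Fe(II), 2-oxoglutarate | dosing = single dose | times = 30 min demethylation and 1 h detection at room temperature | detection = LANCE TR-FRET | read-out basis = Fall in 671/618 emission ratio as inhibition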
# T cruzi growth-1: T. cruzi intracellular proliferation inhibitors, primary screen, cell-based, beta-gal Tulahuen parasites, NIH3T3 host, luminescence | T. cruzi beta-gal in NIH3T3, GalScreen luminescence, 90 h | inhibition, % at 8.34 µM | hit rate 5.9% among 77,000 | AID 624255, 2012;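 active = mean inhibition above about 93%, with at least 55% of replicates each passing it, limit read from the data, passing the limit was not always enough; inconclusive = only one of those two conditions holds; inactive = neither condition holds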
# IDH1 mut inh: inhibitors of IDH1 R132H reductase, primary screen, biochemical, plate reader, single point. Isocitrate dehydrogenase [NADP] cytoplasmic (Homo sapiens), O75874. diaphorase/resazurin fluorescence, 60 min. inhibition, % at 10 µM. hit rate 0.18% among 70,000; in the data active = inhibition above about 34%; inconclusive = no clear call, values can overlap the other calls; inactive = below about 11%;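 also: 0% = DMSO and 100% = no enzyme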
# Target sequence (O75874 whole entry R132H): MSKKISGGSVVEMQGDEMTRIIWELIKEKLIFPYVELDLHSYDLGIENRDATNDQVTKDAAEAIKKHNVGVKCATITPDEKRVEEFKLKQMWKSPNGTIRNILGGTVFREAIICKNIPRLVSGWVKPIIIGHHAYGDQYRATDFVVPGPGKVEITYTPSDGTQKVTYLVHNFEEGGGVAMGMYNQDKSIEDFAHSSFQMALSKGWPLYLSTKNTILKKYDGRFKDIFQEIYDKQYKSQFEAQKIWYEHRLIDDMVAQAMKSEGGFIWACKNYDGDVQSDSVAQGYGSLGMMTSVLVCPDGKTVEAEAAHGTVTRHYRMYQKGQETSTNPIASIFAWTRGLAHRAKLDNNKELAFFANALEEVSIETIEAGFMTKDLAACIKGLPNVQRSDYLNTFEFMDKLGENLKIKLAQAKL
# T cruzi growth-2: T. cruzi intracellular proliferation inhibitors, confirmation, cell-based, NIH3T3 host, beta-gal parasite, luminescence, cherry-pick; hit rate 72% among 5,600; shares compounds with T cruzi growth-1; inhibition, % at 8.35 µM; AID 651739, 2012; T. cruzi beta-gal in NIH3T3, GalScreen luminescence, 90 h;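 active = mean replicate inhibition above about 95% and at least 55% of replicates individually reaching it, limit read from the data; inconclusive = only one of the two criteria is met; inactive = neither criterion is met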
# T cruzi growth-3: inhibitors of intracellular T. cruzi replication, confirmation, NIH3T3 host cells, beta-gal parasites, cherry-pick, set 2; shares compounds with T cruzi growth-1; T. cruzi beta-gal in NIH3T3, GalScreen luminescence, 90 h; inhibition, % at 2.09 µM; hit rate 21% among 5,600; AID 651740, 2012;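 active = mean inhibition above about 95%, with at least 55% of replicates also reaching it, limit read from the data; inconclusive = meets just one of the two conditions; inactive = meets neither condition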;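 also: plate controls were neutral control median for no effect and positive control median for full effect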
# NIH3T3 tox: cytotoxicity in mouse NIH/3T3 fibroblasts, confirmation, cytotoxicity control for T. cruzi proliferation inhibitor project, cell-based, cherry-pick, single point | shares compounds with T cruzi growth-1 | NIH/3T3 viability, CellTiter-Glo ATP luminescence, 90 h | cytotoxicity (signal decrease), % at 8.35 µM | hit rate 14% among 5,600;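 active = mean signal decrease across replicates above about 35% based on untreated-well scatter, with enough replicates individually passing, limit read from the data; inconclusive = no rule stated though some were filed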;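 also: 0% = median of neutral control wells and 100% = median of positive control wells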
# NIH3T3 tox 2: NIH/3T3 fibroblast cytotoxicity, confirmation, cytotoxicity control, cell-based, cherry-pick, single point, set 2 | hit rate 56% among 5,600 | inhibition, % at 24.9 µM | AID 651744, 2012 | NIH/3T3 viability, CellTiter-Glo ATP luminescence, 90 h | shares compounds with T cruzi growth-1;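 active = mean loss of cell viability signal at or above a set limit, and enough replicates individually reaching it; inconclusive = meets only the mean limit or only the replicate share; inactive = meets neither condition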;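 also: 0% = median of neutral control wells and 100% = median of positive control wells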
# * hit, by the source's call; ? = inconclusive; nt = no result given. The sample as a whole holds a higher share of hits than the screen did.
SMILES,GASC1 inh,T cruzi growth-1,IDH1 mut inh,T cruzi growth-2,T cruzi growth-3,NIH3T3 tox,NIH3T3 tox 2
CCn1c(SCC(=O)Nc2ccc(F)cc2)nnc1-c1cccc(Cl)c1,nt,nt,-0.3,nt,nt,nt,nt
COc1ccccc1-c1ccc2c(c1)O[C@@H](CN(C)S(=O)(=O)c1ccccc1)[C@@H](C)CN([C@@H](C)CO)S2(=O)=O,nt,80.2*,nt,101.1*,99.4*,?,41.9*
Cc1ccccc1S(=O)(=O)N1CC[C@@H]2[C@@H](CO)N(C)c3ccc(-c4ccccc4)cc3[C@@H]21,1.6,?,nt,111.2*,107.9*,22.7,103.9*
C[C@@H]1CN([C@H](C)CO)C(=O)c2cc(NS(=O)(=O)c3ccc(F)cc3)ccc2O[C@@H](C)CCCCO[C@H]1CN(C)S(=O)(=O)c1ccc(Cl)cc1,0.3,?,nt,105.1*,113.2*,-1.0,13.0
CO[C@@H]1CN(C)C(=O)c2ccc(NC(=O)Nc3cccc(F)c3)cc2OC[C@H](C)NC[C@@H]1C,-1.2,27.4,0.0,nt,nt,nt,nt
C/C=C/c1ccc([C@@H]2[C@@H](CO)N3CCCCN(C(=O)Nc4ccc(F)cc4)C[C@@H]23)cc1,-0.3,97.2*,nt,108.5*,38.8,16.6,73.9*
O=C(C[C@@H]1CC[C@@H]2[C@H](COC[C@@H](O)CN2S(=O)(=O)c2cccc(F)c2)O1)Nc1ccc(-c2ccccc2)cc1,-0.6,94.8,nt,nt,nt,nt,nt
COC(=O)c1ccccc1NC(=O)Cn1c(C(F)(F)F)nc2ccccc21,nt,nt,0.7,nt,nt,nt,nt
CS(=O)(=O)N(CC(N)=O)c1cc(Cl)c(Cl)cc1Cl,nt,nt,-0.6,nt,nt,nt,nt
C[C@H](CO)N1C[C@H](C)[C@H](CN(C)Cc2cccnc2)Oc2cc(Br)ccc2S1(=O)=O,nt,nt,29.1,nt,nt,nt,nt
Cc1ccc([N+](=O)[O-])cc1N(CC(=O)Nc1ccc(I)cc1)S(C)(=O)=O,nt,nt,0.0,nt,nt,nt,nt
C[C@@H]1CN([C@@H](C)CO)C(=O)c2cc(NC(=O)NC3CCCCC3)ccc2O[C@H]1CN(C)Cc1ccc(-c2ccccc2)cc1,-2.2,107.5*,1.1,101.7*,-17.6,37.8*,43.3*
COC(=O)c1ccccc1NC(=O)Cc1coc2c(C)c(C)ccc12,nt,nt,0.6,nt,nt,nt,nt
Cn1cnc(S(=O)(=O)N2CCCCN3[C@@H](CO)[C@@H](c4ccc(-c5ccc(F)cc5)cc4)[C@@H]3C2)c1,0.3,26.9,nt,nt,nt,nt,nt
COc1cccc(C(=O)COc2cccc(NC(=O)c3ccc(Cl)c(Cl)c3)c2)c1,nt,nt,0.0,nt,nt,nt,nt
O=C(CSc1nnc(-c2ccccc2O)n1-c1ccccc1)Nc1ccc(Oc2ccccc2)cc1,nt,nt,0.3,nt,nt,nt,nt
C/C=C/c1ccc2c(c1)O[C@H](CN(C)C(=O)Nc1ccc(F)cc1)[C@@H](C)CN([C@@H](C)CO)S2(=O)=O,2.5,6.6,-0.1,nt,nt,nt,nt
C[C@H]1CN([C@@H](C)CO)S(=O)(=O)c2ccc(Br)cc2O[C@H]1CN(C)Cc1cccnc1,2.1,nt,2.1,nt,nt,nt,nt
C[C@@H]1CCCCO[C@H](CN(C)S(=O)(=O)c2ccc(F)cc2)[C@@H](C)CN([C@@H](C)CO)C(=O)c2cc(NS(=O)(=O)c3ccc(Cl)cc3)ccc2O1,-0.2,97.0*,nt,104.8*,111.2*,1.8,8.2
CC(C)C(NS(=O)(=O)c1ccc(F)c(Cl)c1)C(=O)O (centres undefined),nt,nt,-0.1,nt,nt,nt,nt
COc1ccc(S(=O)(=O)NCc2ccccc2)cc1-c1nnc2c3ccccc3c(C)nn12,nt,nt,-0.2,nt,nt,nt,nt
C[C@@H]1CCCCO[C@H](CN(C)C(=O)C2CCCCC2)[C@H](C)CN([C@@H](C)CO)C(=O)c2cc(NC(=O)Nc3cccc4ccccc34)ccc2O1,0.6,?,nt,105.2*,79.6,10.8,22.4
C[C@H]1CN([C@@H](C)CO)S(=O)(=O)c2ccc(C#Cc3ccccc3F)cc2O[C@H]1CN(C)CC1CCOCC1,1.0,nt,-1.3,nt,nt,nt,nt
Cc1ccc(OCC(=O)Nc2ccc3oc(-c4ccc(F)cc4Cl)nc3c2)cc1,nt,nt,-0.7,nt,nt,nt,nt
C[C@H]1CN([C@@H](C)CO)S(=O)(=O)c2ccc(Br)cc2O[C@@H]1CN(C)S(=O)(=O)c1ccccc1,-1.6,nt,nt,nt,nt,nt,nt
SMILES,GASC1 inh,T cruzi growth-1,IDH1 mut inh,T cruzi growth-2,T cruzi growth-3,NIH3T3 tox,NIH3T3 tox 2
O=C(Nc1ccccc1F)N1CCCCN2[C@H](CO)[C@@H](c3ccc(/C=C/c4ccccc4)cc3)[C@H]2C1,-2.2,104.0*,nt,97.2*,60.7,58.8*,105.1*
NC(=O)c1c(NC(=O)C2CC(=O)N(c3ccccc3)C2)sc2c1CCCC2 (centres undefined),nt,nt,0.3,nt,nt,nt,nt
C[C@H](CO)N1C[C@H](C)[C@@H](CN(C)C(=O)Nc2ccccc2F)Oc2ncc(/C=C/c3ccccc3)cc2C1=O,-1.1,118.2*,-0.4,112.1*,55.5,16.3,17.0
COC(=O)c1ccc(NC(=O)CSc2nc(-c3cccs3)cc(=O)[nH]2)cc1,nt,nt,0.1,nt,nt,nt,nt
COC(=O)c1ccc(C(=O)OC)c(NC(=O)CSc2nc(C)cc(C)n2)c1,nt,nt,-0.2,nt,nt,nt,nt
Cc1ccc(-c2ccc([C@H]3[C@@H](CO)N4CCCCN(C(=O)Nc5cccc(F)c5)C[C@@H]34)cc2)cc1,0.5,93.6,nt,nt,nt,nt,nt
Cc1cc(Cl)ccc1OC(C)C(=O)Nc1cccc(NC(=O)c2ccco2)c1 (centres undefined),nt,nt,0.0,nt,nt,nt,nt
COCC(=O)NC[C@@H]1N[C@@H](CO)[C@H]1c1ccc(C2=CCCC2)cc1,4.7,-1.3,nt,nt,nt,nt,nt
CC(C)NC(=O)Nc1ccc2c(c1)C(=O)N([C@H](C)CO)C[C@@H](C)[C@H](CN(C)Cc1ccccc1)OCCCC[C@H](C)O2,-0.5,28.9,2.0,nt,nt,nt,nt
CCc1ccc(-n2c(SCC(=O)Nc3cc(Cl)ccc3C)nnc2-c2ccncc2)cc1,nt,nt,0.1,nt,nt,nt,nt
C[C@@H]1CN([C@@H](C)CO)C(=O)c2cc(NS(=O)(=O)c3ccc(F)cc3)ccc2O[C@H]1CN(C)Cc1ccc(Cl)c(Cl)c1,0.5,?,0.9,105.1*,52.8,30.2,103.7*
C[C@H]1CCCCO[C@@H](CN(C)S(=O)(=O)c2ccc(F)cc2)[C@@H](C)CN([C@@H](C)CO)C(=O)c2cc(NS(=O)(=O)c3ccc(Cl)cc3)ccc2O1,0.2,99.8*,-2.1,103.8*,?,-10.2,-6.0
COc1ccccc1NC(=O)CSc1nc(-c2ccccc2)cc(=O)[nH]1,nt,nt,-0.1,nt,nt,nt,nt
